ChEMBL document CHEMBL1255465, “Persistence of uropathogenic Escherichia coli in the face of multiple antibiotics” (Antimicrob Agents Chemother, 2010)
Activity calls are given as the source filed them. The calls are words filed in the database; no cut-off is given here.

Experiments:
5637 [1] = assay: Cytotoxicity against human 5637 cells assessed as mild induction of cell death by trypan blue exclusion assay; format: cell-based
Outline: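 Integrity of 5637 cells after drug treatment assessed by 0.4% trypan blue exclusion, following a standard protocol.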

5637 [2] = assay: Cytotoxicity against human 5637 cells assessed as mild induction of cell death by LDH release assay; format: cell-based
Escherichia coli [3] = assay: Antibacterial activity against uropathogenic Escherichia coli UTI89 assessed as degradation of preexisting biofilm after 24 hrs by microscopy; format: functional, organism-based
Outline: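 UTI89 diluted 1:100 into M9 medium and grown statically 48 h at 37°C in microtiter wells. Nonadherent cells removed, fresh M9 ± drug added for 24 h, using the higher of two tested concentrations. Viable bacteria in biofilms visualized by Live/Dead BacLight staining and microscopy.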

Escherichia coli [4] = assay: Antibacterial activity against uropathogenic Escherichia coli UTI89 infected in human 5637 cells assessed as decrease in intracellular bacterial level at 1000 to 2000 ug/ml after 12 hrs by serial dilution method; format: functional, organism-based
Outline: (§1)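 Confluent 5637 monolayers in triplicate infected with UTI89 (24-h static LB culture, type 1 pili) at MOI ~15 and spun 600 × g for 5 min. After 2 h: gentamicin 100 μg/ml for 2 h, then 10 μg/ml for 14 h. Then 12 h with drug at two concentrations. Cells lysed in 0.4% Triton X-100 and plated on LB agar. Titers expressed relative to 800 μg/ml gentamicin. ≥3 independent assays.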

Escherichia coli [5] = assay: Antibacterial activity against uropathogenic Escherichia coli UTI89 infected in human 5637 cells assessed as decrease in intracellular bacterial level at 1200 to 1600 ug/ml after 12 hrs by serial dilution method; format: functional, organism-based; outline: as §1
Escherichia coli [6] = assay: Antibacterial activity against uropathogenic Escherichia coli UTI89 assessed as inhibition of biofilm formation after 24 hrs by microtiterplate-based assay; format: functional, organism-based
Outline: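 Biofilms of UTI89 formed for 48 h at 37°C without shaking in M9 (1:100 inoculum, triplicate wells). Fresh M9 ± drug (higher of two tested concentrations) then added for 24 h. Biomass stained with 0.1% crystal violet, solubilized in DMSO, read at A562, and expressed relative to untreated controls. Three independent experiments.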

Escherichia coli [7] = settings: UTI89, Urothelium, 2 mg/kg
Escherichia coli [8] = settings: UTI89, 5637, 2 to 3 ug/ml
Escherichia coli [9] = settings: UTI89, Urinary bladder, 2 mg/kg
Escherichia coli [10] = assay: Antibacterial activity against uropathogenic Escherichia coli UTI89 isolated from urine samples of infected CBA/J mouse after 24 hrs by disk diffusion assay; format: functional, organism-based
Outline: (§2)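 Urine collected by gentle bladder pressure 2 h after oral dosing of UTI89-infected CBA/J mice. 10 μl spotted on 7-mm filter discs, placed on fresh UTI89 lawns on LB agar. Clearance diameter measured after 24 h at 37°C. Urine drug level calculated from standard curves of discs holding known antibiotic concentrations.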

Escherichia coli [11] = settings: UTI89, Urothelium, 2 mg/kg; remark: listed apart in the source
Escherichia coli [12] = assay: Antibacterial activity against uropathogenic Escherichia coli UTI89 infected in human 5637 cells assessed as decrease in intracellular bacterial level at 1000 to 3000 ug/ml after 12 hrs by serial dilution method; format: functional, organism-based; outline: as §1
Escherichia coli [13] = assay: Antibacterial activity against uropathogenic Escherichia coli UTI89 infected in human 5637 cells assessed as decrease in intracellular bacterial level at 200 to 300 ug/ml after 12 hrs by serial dilution method; format: functional, organism-based; outline: as §1
Escherichia coli [14] = assay: Antibacterial activity against uropathogenic Escherichia coli UTI89 infected in human 5637 cells assessed as decrease in intracellular bacterial level at 800 to 1200 ug/ml after 12 hrs by serial dilution method; format: functional, organism-based
Outline: (§3)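 UTI89 was grown 24 h static in LB (type 1 pili) and added to confluent 5637 monolayers at MOI ~15, spun 600 × g for 5 min. After 2 h at 37°C: gentamicin 100 μg/ml for 2 h, then 10 μg/ml for 14 h. Next, 12 h with antibiotic at two concentrations. Lysis in 0.4% Triton X-100, serial-dilution plating; titers relative to 800 μg/ml gentamicin. ≥3 independent assays in triplicate, mean ± SEM.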

Escherichia coli [15] = assay: Antibacterial activity against uropathogenic Escherichia coli UTI89 infected in human 5637 cells assessed as decrease in intracellular bacterial level at 300 to 500 ug/ml after 12 hrs by serial dilution method; format: functional, organism-based; outline: as §3
Escherichia coli [16] = assay: Antibacterial activity against uropathogenic Escherichia coli UTI89 infected in human 5637 cells assessed as decrease in intracellular bacterial level at 400 to 700 ug/ml after 12 hrs by serial dilution method; format: functional, organism-based; outline: as §1
Escherichia coli [17] = assay: Antibacterial activity against uropathogenic Escherichia coli UTI89 infected in human 5637 cells assessed as decrease in intracellular bacterial level at 600 to 1000 ug/ml after 12 hrs by serial dilution method; format: functional, organism-based; outline: as §1
Escherichia coli [18] = assay: Antibacterial activity against uropathogenic Escherichia coli UTI89 infected in CBA/J mouse assessed as decrease in bacterial invasion into layers of urothelium at 700 ug/kg, po administered on day 3 postinfection daily for 3 days measured on day 9 post-inoculation in presence of Triton X-100; format: functional, organism-based
Escherichia coli [19] = assay: Antibacterial activity against uropathogenic Escherichia coli UTI89 infected in CBA/J mouse assessed as decrease in bacterial invasion into layers of urothelium at 700 ug/kg, po administered on day 3 postinfection daily for 3 days measured on day 9 post-inoculation; format: functional, organism-based
Escherichia coli [20] = assay: Antibacterial activity against pGEN-GFP carrying uropathogenic Escherichia coli UTI89 isolated from bladder samples of infected CBA/J mouse assessed as decrease in growth of intracellular bacterial community at 12 ug/ml treated 6 hrs postinfection measured after 18 hrs; format: functional, organism-based
Outline: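 Bladders from female CBA/J mice taken 6 h after transurethral inoculation with GFP(LVA)-plasmid UTI89, then halved, splayed and pinned lumen-up under Ringer solution (pH 7.4). Drug combination added at 12 and 700 μg/ml. GFP-positive IBCs counted by fluorescence stereomicroscopy at set times up to 18 h. n = 8 mice per group; Mann-Whitney U test.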

[21] = Drug level in Escherichia coli UTI89-infected CBA/J mouse urine at 700 ug/kg, po after 2 hrs; format: ADME, organism-based; settings: in vivo, 0.7 mg/kg; outline: as §2
Escherichia coli [22] = assay: Antibacterial activity against uropathogenic Escherichia coli UTI89 infected in human 5637 cells assessed as decrease in intracellular bacterial level at 12 to 100 ug/ml after 12 hrs by serial dilution method; format: functional, organism-based; outline: as §1
Escherichia coli [23] = assay: Antibacterial activity against uropathogenic Escherichia coli UTI89 infected in CBA/J mouse assessed as decrease in bacterial load in bladder at 700 ug/kg, po administered on day 3 postinfection daily for 3 days measured on day 9 post-inoculation; format: functional, organism-based; settings: Urinary bladder
Outline: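 Female CBA/J mice, 7–8 weeks old, inoculated transurethrally with ~10^7 CFU UTI89 (24-h static LB culture) in 50 μl PBS. From day 3, one oral gavage daily for 3 days, 50 μl; controls given water. On day 9, bladders homogenized in PBS with 0.025% Triton X-100 and plated on LB agar for CFU. 11 mice from two experiments; Mann-Whitney U test.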

Escherichia coli [24] = assay: Antibacterial activity against uropathogenic Escherichia coli UTI89 infected in human 5637 cells assessed as decrease in intracellular bacterial level at 250 to 300 ug/ml after 12 hrs by serial dilution method; format: functional, organism-based; outline: as §1
[25] = Drug level in Escherichia coli UTI89-infected CBA/J mouse urine at 200 ug/kg, sc after 2 hrs; format: ADME, organism-based; settings: in vivo, 0.2 mg/kg
Outline: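 Urine was collected 2 h after dosing by gentle bladder pressure. 10-μl aliquots went onto 7-mm sterile filter discs laid on fresh UTI89 lawns on LB agar. Clearance diameters were read after 24 h at 37°C, and levels were calculated from standard curves of discs with known antibiotic concentrations.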

Escherichia coli [26] = assay: Antibacterial activity against uropathogenic Escherichia coli UTI89 infected in human 5637 cells assessed as decrease in intracellular bacterial level at 400 to 800 ug/ml after 12 hrs by serial dilution method; format: functional, organism-based; outline: as §3
Escherichia coli [27] = assay: Antibacterial activity against uropathogenic Escherichia coli UTI89 infected in CBA/J mouse assessed as decrease in bacterial invasion into layers of urothelium at 200 ug/kg, sc administered on day 3 postinfection daily for 3 days measured on day 9 post-inoculation; format: functional, organism-based
Escherichia coli [28] = assay: Antibacterial activity against uropathogenic Escherichia coli UTI89 infected in CBA/J mouse assessed as decrease in bacterial load in bladder at 200 ug/kg, sc administered on day 3 postinfection daily for 3 days measured on day 9 post-inoculation; format: functional, organism-based; settings: Urinary bladder
Escherichia coli [29] = assay: Antibacterial activity against uropathogenic Escherichia coli UTI89 infected in CBA/J mouse assessed as decrease in bacterial invasion into layers of urothelium at 200 ug/kg, sc administered on day 3 postinfection daily for 3 days measured on day 9 post-inoculation in presence of Triton X-100; format: functional, organism-based

| Compound | Activity 5637 [1] | Activity 5637 [2] | Activity (Escherichia coli [3]) | other results |
| --- | --- | --- | --- | --- |
| NCC[C@H](O)C(=O)N[C@@H]1C[C@H](N)[C@@H](O[C@H]2O[C@H](CN)[C@@H](O)[C@H](O)[C@H]2O)[C@H](O)[C@H]1O[C@H]1O[C@H](CO)[C@@H](O)[C@H](N)[C@H]1O [AMIKACIN] | Toxic | Toxic | Active | inhibition (Escherichia coli [4]): Active |
| CC1=C(C(=O)O)N2C(=O)[C@@H](NC(=O)[C@H](N)c3ccc(O)cc3)[C@H]2SC1 [CEFADROXIL] | Toxic | Toxic | Active | inhibition (Escherichia coli [5]): Active; Biofilm inhibition activity (Escherichia coli [6]): Active |
| O=C(O)c1cn(C2CC2)c2cc(N3CCNCC3)c(F)cc2c1=O [CIPROFLOXACIN] | Toxic | Toxic | Active | inhibition (Escherichia coli [7]): Active; inhibition (Escherichia coli [8]): Active; inhibition (Escherichia coli [9]): Active; Activity (Escherichia coli [10]): Active; inhibition (Escherichia coli [11]): inactive |
| NC[C@H]1O[C@H](O[C@H]2[C@H](O)[C@@H](O[C@H]3O[C@H](CO)[C@@H](O)[C@H](N)[C@H]3O)[C@H](N)C[C@@H]2N)[C@H](O)[C@@H](O)[C@@H]1O [KANAMYCIN] | Toxic | Toxic | Active | inhibition (Escherichia coli [12]): Active |
| C[C@H]1COc2c(N3CCN(C)CC3)c(F)cc3c(=O)c(C(=O)O)cn1c23.C[C@H]1COc2c(N3CCN(C)CC3)c(F)cc3c(=O)c(C(=O)O)cn1c23.O [LEVOFLOXACIN] | Toxic | Toxic | Active | inhibition (Escherichia coli [13]): Active |
| CCOc1ccc2ccccc2c1C(=O)N[C@@H]1C(=O)N2[C@@H]1SC(C)(C)[C@@H]2C(=O)O [NAFCILLIN] | Toxic | Toxic | Active | inhibition (Escherichia coli [5]): Active |
| CCn1cc(C(=O)O)c(=O)c2ccc(C)nc21 [NALIDIXIC ACID] | Toxic | Toxic | Active | inhibition (Escherichia coli [14]): Active |
| O=C1CN(/N=C/c2ccc([N+](=O)[O-])o2)C(=O)N1 [NITROFURANTOIN] | Toxic | Toxic | Active | inhibition (Escherichia coli [15]): Active |
| CCn1cc(C(=O)O)c(=O)c2cc(F)c(N3CCNCC3)cc21 [NORFLOXACIN] | Toxic | Toxic | Active | inhibition (Escherichia coli [15]): Active |
| CC1COc2c(N3CCN(C)CC3)c(F)cc3c(=O)c(C(=O)O)cn1c23 (centres undefined) [OFLOXACIN] | Toxic | Toxic | Active | inhibition (Escherichia coli [16]): Active |
| CC1(C)S[C@@H]2[C@H](NC(=O)Cc3ccccc3)C(=O)N2[C@H]1C(=O)O [PENICILLIN G] | Toxic | Toxic | Active | Biofilm inhibition activity (Escherichia coli [6]): Active; inhibition (Escherichia coli [17]): Active |
| C[C@@H]1CN(c2c(F)c(N)c3c(=O)c(C(=O)O)cn(C4CC4)c3c2F)C[C@H](C)N1 [SPARFLOXACIN] | Toxic | Toxic | Active | inhibition (Escherichia coli [18]): Active; inhibition (Escherichia coli [19]): inactive; inhibition (Escherichia coli [20]): Active; Drug uptake [21]: 0.3 µg/mL; Biofilm inhibition activity (Escherichia coli [6]): Active; inhibition (Escherichia coli [22]): Active; Activity (Escherichia coli [10]): Active; inhibition (Escherichia coli [23]): Active |
| CN(C)[C@@H]1C(O)=C(C(N)=O)C(=O)[C@@]2(O)C(O)=C3C(=O)c4c(O)cccc4[C@@](C)(O)[C@H]3C[C@@H]12 [TETRACYCLINE] | Toxic | Toxic | Active | inhibition (Escherichia coli [24]): Active |
| GENTAMICIN [listing 1 of 2 here] | Toxic | Toxic |  | Drug uptake [25]: 2 mg/mL |
| GENTAMICIN [listing 2 of 2 here] |  |  | Active | inhibition (Escherichia coli [26]): Active; inhibition (Escherichia coli [27]): inactive; inhibition (Escherichia coli [28]): inactive; inhibition (Escherichia coli [29]): Active; Activity (Escherichia coli [10]): Active |
